Test results: ChEMBL document CHEMBL3992538, “Hybrids of thienopyrimidinones and thiouracils as anti-tubercular agents: SAR and docking studies” (Eur J Med Chem, 2017)
Values after ≈ are worked out from the molar mass of the structure shown.

Key:
[1] = Selectivity index, ratio of GI50 for human A549 cells to MIC for dormant stage of Mycobacterium tuberculosis H37Ra ATCC 25177; format: toxicity; conditions: read-out: Selectivity Index
Procedure, shortened: (§1)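 Selectivity index is the cytotoxic GI50 against the named human cell line divided by the antimycobacterial value. Activity counted as specific when SI >10.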

[2] = system: Mycobacterium tuberculosis; assay: Antitubercular activity against dormant stage of Mycobacterium tuberculosis H37Ra ATCC 25177 infected in human THP1 cells after 12 days by nitrate reductase assay; format: functional; conditions: H37Ra ATCC 25177, 288 h
Procedure, shortened: (§2)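 Ex vivo test of H37Ra in THP-1 cells by nitrate reductase assay, absorbance read at 540 nm. Active stage incubated 8 days and dormant stage 12 days. H37Ra (ATCC 25177) grown in M. pheli medium to OD 1.0 and subcultured once from -70°C stock.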

[3] = Selectivity index, ratio of GI50 for human PANC1 cells to MIC for dormant stage of Mycobacterium tuberculosis H37Ra ATCC 25177; format: toxicity; conditions: PANC-1 cells, read-out: Selectivity Index; procedure, shortened: as §1
[4] = Selectivity index, ratio of GI50 for human HeLa cells to MIC for dormant stage of Mycobacterium tuberculosis H37Ra ATCC 25177 infected in human THP1 cells; format: toxicity, cell-based; conditions: read-out: Selectivity Index; procedure, shortened: as §1
[5] = system: Mycobacterium tuberculosis; assay: Antitubercular activity against active stage of Mycobacterium tuberculosis H37Ra ATCC 25177 after 8 days by XTT reduction menadione assay; format: functional; conditions: H37Ra ATCC 25177, 192 h
Procedure, shortened: (§3)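 M. tuberculosis H37Ra (ATCC 25177), grown to log phase (OD 1.0) in M. pheli medium from -70°C stock, subcultured once before inoculation. Incubation 8 days (active) or 12 days (dormant). XRMA read-out as absorbance at 470 nm.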

[6] = Cytotoxicity against human A549 cells assessed as growth inhibition by MTT assay; format: cell-based
Procedure, shortened: (§4)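 MTT assay in duplicate on THP-1 leukaemia, A549 lung adenocarcinoma, PANC-1 pancreatic adenocarcinoma and HeLa cervical carcinoma cells, all obtained from ECCC.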

[7] = Selectivity index, ratio of GI50 for human HeLa cells to MIC for active stage of Mycobacterium tuberculosis H37Ra ATCC 25177; format: toxicity, cell-based; conditions: read-out: Selectivity Index; procedure, shortened: as §1
[8] = Selectivity index, ratio of GI50 for human PANC1 cells to MIC for dormant stage of Mycobacterium tuberculosis H37Ra ATCC 25177 infected in human THP1 cells; format: toxicity, cell-based; conditions: PANC-1 cells, read-out: Selectivity Index; procedure, shortened: as §1
[9] = Selectivity index, ratio of GI50 for human PANC1 cells to MIC for active stage of Mycobacterium tuberculosis H37Ra ATCC 25177 infected in human THP1 cells; format: toxicity, cell-based; conditions: PANC-1 cells, read-out: Selectivity Index; procedure, shortened: as §1
[10] = Selectivity index, ratio of GI50 for human A549 cells to MIC for active stage of Mycobacterium tuberculosis H37Ra ATCC 25177 infected in human THP1 cells; format: toxicity, cell-based; conditions: read-out: Selectivity Index; procedure, shortened: as §1
[11] = Cytotoxicity against human PANC1 cells assessed as growth inhibition by MTT assay; format: cell-based; conditions: PANC-1 cells; procedure, shortened: as §4
[12] = system: Mycobacterium tuberculosis; assay: Antitubercular activity against dormant stage of Mycobacterium tuberculosis H37Ra ATCC 25177 after 12 days by XTT reduction menadione assay; format: functional; conditions: H37Ra ATCC 25177, 288 h; procedure, shortened: as §3
[13] = Selectivity index, ratio of GI50 for human HeLa cells to MIC for active stage of Mycobacterium tuberculosis H37Ra ATCC 25177 infected in human THP1 cells; format: toxicity, cell-based; conditions: read-out: Selectivity Index; procedure, shortened: as §1
[14] = Cytotoxicity against human THP1 cells assessed as growth inhibition by MTT assay; format: cell-based; conditions: THP-1 cells; procedure, shortened: as §4
[15] = Selectivity index, ratio of GI50 for human PANC1 cells to MIC for active stage of Mycobacterium tuberculosis H37Ra ATCC 25177; format: toxicity; conditions: PANC-1 cells, read-out: Selectivity Index; procedure, shortened: as §1
[16] = Selectivity index, ratio of GI50 for human HeLa cells to MIC for dormant stage of Mycobacterium tuberculosis H37Ra ATCC 25177; format: toxicity, cell-based; conditions: read-out: Selectivity Index; procedure, shortened: as §1
[17] = system: Mycobacterium tuberculosis; assay: Antitubercular activity against active stage of Mycobacterium tuberculosis H37Ra ATCC 25177 infected in human THP1 cells after 8 days by nitrate reductase assay; format: functional; conditions: H37Ra ATCC 25177, 192 h; procedure, shortened: as §2
[18] = Selectivity index, ratio of GI50 for human A549 cells to MIC for dormant stage of Mycobacterium tuberculosis H37Ra ATCC 25177 infected in human THP1 cells; format: toxicity, cell-based; conditions: read-out: Selectivity Index; procedure, shortened: as §1
[19] = Selectivity index, ratio of GI50 for human A549 cells to MIC for active stage of Mycobacterium tuberculosis H37Ra ATCC 25177; format: toxicity; conditions: read-out: Selectivity Index; procedure, shortened: as §1
[20] = Cytotoxicity against human HeLa cells assessed as growth inhibition by MTT assay; format: cell-based; procedure, shortened: as §4

SMILES | selectivity ratio [1] | MIC [2] | selectivity ratio [3] | selectivity ratio [4] | MIC [5] | GI50 [6] | selectivity ratio [7] | selectivity ratio [8] | selectivity ratio [9] | selectivity ratio [10] | GI50 [11] | MIC [12] | selectivity ratio [13] | GI50 [14] | selectivity ratio [15] | selectivity ratio [16] | MIC [17] | selectivity ratio [18] | selectivity ratio [19] | GI50 [20]
COc1cc(-c2nc(SCCCn3cnc4sc5c(c4c3=O)CCCC5)n(CCCn3cnc4sc5c(c4c3=O)CCCC5)c(=O)c2C#N)cc(OC)c1OC | < 3 | > 30 mg/L | > 3 | < 3 | > 30 mg/L | 83.1 mg/L (≈ 102 µM) | 3 | > 3 | > 3 | < 3 | > 100 mg/L | > 30 mg/L | 3 | 81.4 mg/L (≈ 100 µM) | > 3 | 3 | > 30 mg/L | 3 | 3 | 89.6 mg/L (≈ 110 µM)
COc1cc(-c2nc(SCCCn3cnc4sc5c(c4c3=O)CCCC5)n(CCC(F)(F)C(F)(F)C(F)(F)C(F)(F)C(F)(F)C(F)(F)F)c(=O)c2C#N)cc(OC)c1OC | > 8 | 8.8 mg/L (≈ 9.65 µM) | > 8 | > 11 | > 30 mg/L | > 100 mg/L | > 3 | > 11 | > 3 | > 3 | > 100 mg/L | 11.7 mg/L (≈ 12.8 µM) | > 3 | > 100 mg/L | > 3 | > 8 | > 30 mg/L | > 11 | > 3 | > 100 mg/L
COc1cc(-c2nc(SCCCn3cnc4sc5c(c4c3=O)CCCC5)n(Cc3c(F)c(F)c(F)c(F)c3F)c(=O)c2C#N)cc(OC)c1OC | > 4 | 26.5 mg/L (≈ 35.5 µM) | > 4 | > 4 | > 30 mg/L | > 100 mg/L | > 3 | > 4 | > 3 | > 3 | > 100 mg/L | 28.3 mg/L (≈ 37.9 µM) | > 3 | > 100 mg/L | > 3 | > 4 | > 30 mg/L | > 4 | > 3 | > 100 mg/L
N#Cc1c(-c2ccc(O)cc2)[nH]c(=S)[nH]c1=O | < 3 | > 30 mg/L | < 3 | < 3 | > 30 mg/L | 87.4 mg/L (≈ 356 µM) | 3 | < 3 | 3 | < 3 | 89.1 mg/L (≈ 363 µM) | > 30 mg/L | 3 | 93 mg/L (≈ 379 µM) | 3 | 3 | > 30 mg/L | 3 | 3 | 90.8 mg/L (≈ 370 µM)
CCCCCCCCCCCn1c(SCCCn2cnc3sc4c(c3c2=O)CCCC4)nc(-c2cc(OC)c(OC)c(OC)c2)c(C#N)c1=O | > 3 | > 30 mg/L | > 3 | > 3 | > 30 mg/L | > 100 mg/L | > 3 | > 3 | > 3 | > 3 | > 100 mg/L | > 30 mg/L | > 3 | > 100 mg/L | > 3 | > 3 | > 30 mg/L | > 3 | > 3 | > 100 mg/L
COc1cc(-c2nc(SCCCn3cnc4sc5c(c4c3=O)CCCC5)n(Cc3ccccc3)c(=O)c2C#N)cc(OC)c1OC | > 3 | > 30 mg/L | 2 | 2 | > 30 mg/L | > 100 mg/L | 2 | 2 | 2 | > 3 | 51.9 mg/L (≈ 79.1 µM) | > 30 mg/L | 2 | > 100 mg/L | 2 | 2 | > 30 mg/L | > 3 | > 3 | 72.1 mg/L (≈ 110 µM)
COc1cc(-c2[nH]c(=S)[nH]c(=O)c2C#N)cc(OC)c1OC | > 6 | 11.3 mg/L (≈ 35.4 µM) | > 6 | 6 | > 30 mg/L | > 100 mg/L | 2 | > 9 | > 3 | > 3 | > 100 mg/L | 17.3 mg/L (≈ 54.2 µM) | 2 | > 100 mg/L | > 3 | 4 | > 30 mg/L | > 9 | > 3 | 63.7 mg/L (≈ 199 µM)
COc1cc(-c2nc(SCCCn3cnc4sc5c(c4c3=O)CCCC5)n(S(=O)(=O)c3ccc(C)cc3)c(=O)c2C#N)cc(OC)c1OC | > 3 | > 30 mg/L | > 3 | < 2 | > 30 mg/L | > 100 mg/L | 2 | > 3 | > 3 | > 3 | > 100 mg/L | > 30 mg/L | 2 | > 100 mg/L | > 3 | 2 | > 30 mg/L | > 3 | > 3 | 64.2 mg/L (≈ 89.2 µM)
C#CCn1c(SCCCn2cnc3sc4c(c3c2=O)CCCC4)nc(-c2cc(OC)c(OC)c(OC)c2)c(C#N)c1=O | > 3 | > 30 mg/L | > 3 | – | > 30 mg/L | > 100 mg/L | 2 | > 3 | > 3 | > 3 | > 100 mg/L | > 30 mg/L | 2 | > 100 mg/L | > 3 | 2 | > 30 mg/L | > 3 | > 3 | 66.3 mg/L (≈ 110 µM)
Cc1ccc(-c2nc(S)nc(O)c2C#N)cc1 | < 3 | > 30 mg/L | > 3 | 2 | > 30 mg/L | 86.7 mg/L (≈ 356 µM) | 2 | > 3 | > 3 | < 3 | > 100 mg/L | > 30 mg/L | 2 | 88.9 mg/L (≈ 365 µM) | > 3 | 2 | > 30 mg/L | 3 | 3 | 67.6 mg/L (≈ 278 µM)
CC(=O)O[C@H]1C(=O)[C@@]2(C)[C@H]([C@H](OC(=O)c3ccccc3)[C@]3(O)C[C@H](OC(=O)[C@H](O)[C@@H](NC(=O)c4ccccc4)c4ccccc4)C(C)=C1C3(C)C)[C@]1(OC(C)=O)CO[C@@H]1C[C@@H]2O [PACLITAXEL] | – | – | – | – | – | – | – | – | – | – | 0.128 mg/L (≈ 0.15 µM) | – | – | – | – | – | – | – | – | –
CO[C@H]1/C=C/O[C@@]2(C)Oc3c(C)c(O)c4c(O)c(c(/C=N/N5CCN(C)CC5)c(O)c4c3C2=O)NC(=O)/C(C)=C\C=C\[C@H](C)[C@H](O)[C@@H](C)[C@@H](O)[C@@H](C)[C@H](OC(C)=O)[C@@H]1C [RIFAMPIN] | 208 | 0.75 mg/L (≈ 0.911 µM) | 208 | – | 0.41 mg/L (≈ 0.498 µM) | – | 244 | – | 196 | 196 | – | 0.48 mg/L (≈ 0.583 µM) | 196 | 0.14 mg/L (≈ 0.17 µM) | 244 | 208 | 0.51 mg/L (≈ 0.62 µM) | – | 244 | –
